Measurements taken from article PMC12799544 (Molecular Pharmacology, 2025).
Values joined by “and” are separate entries in the source; they are usually repeats but may differ in a detail not shown here. Identical values can stand only once.

How the values were obtained:
RyR1 [1] = target: T1, RyR1 (Sus scrofa, UniProt P16960); assay: RyR1 single-channel recording in artificial lipid bilayers; format: biochemical, porcine
Method in brief: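 Porcine longissimus dorsi SR vesicles were fused into PE:PS:PC (5:3:2) bilayers with symmetric 250 mM Cs+ and TES pH 7.4. The cis side held 0.1 μM free Ca (CaCl2/BAPTA) plus 2 mM ATP, at 23 ± 2 °C. Compound was added cis by aliquot or local perfusion, DMSO <0.1%. Po came from 30–60 s recordings, 50% amplitude threshold, 1 kHz filter. Nonlinear 4-parameter concentration-response fit.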

RyR1 [2] = target: T1, RyR1; assay: [3H]-ryanodine ligand binding assay, skeletal SR membrane; design: species or system porcine
Method in brief: (§1)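 Porcine skeletal SR (1 mg/mL) was incubated 3 h at 37 °C with 10 nM [3H]-ryanodine and compound in 20 mM PIPES pH 7.0, 150 mM KCl, 5 mM ATP, 0.1 μM calmodulin and 0.1 μM free Ca (1 mM EGTA). Nonspecific binding used 15 μM cold ryanodine; maximal binding used 5 mM AMP-PNP plus 20 mM caffeine. Bound label was counted by filtration and scintillation, normalized to vehicle; 4-parameter fit.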

[3] = Parallel artificial membrane permeability assay; format: in vitro ADME
Method in brief: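 Donor compound at 500 μM in PBS pH 7.4 with TPGS, across hydrophobic membranes pretreated with 1% lecithin in n-dodecane, into PBS acceptor. Incubated 14–18 h at room temperature in a humidified chamber. Donor and acceptor were quantified by LC-MS; Papp, percent recovery and percent diffusion came from ratio formulas.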

RyR2 [4] = target: T2, RyR2 (Sus scrofa, UniProt A0A5G2R1W3); assay: [3H]-ryanodine ligand binding assay, cardiac SR membrane; design: species or system porcine
Method in brief: as §1, with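 “Porcine cardiac” for “Porcine skeletal”, “SR (3” for “SR (1”, “with 7.5” for “with 10”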

RyR2 [5] = target: RyR2 (Mus musculus, UniProt E9Q401); assay: Ca spark assay in permeabilized ventricular cardiomyocytes; format: cell-based, C57BL/6J mice; settings: for Concentration dependence of Ca spark frequency: increasing concentrations
RyR2 (Mus musculus, UniProt E9Q401), sequence (E9Q401 whole entry): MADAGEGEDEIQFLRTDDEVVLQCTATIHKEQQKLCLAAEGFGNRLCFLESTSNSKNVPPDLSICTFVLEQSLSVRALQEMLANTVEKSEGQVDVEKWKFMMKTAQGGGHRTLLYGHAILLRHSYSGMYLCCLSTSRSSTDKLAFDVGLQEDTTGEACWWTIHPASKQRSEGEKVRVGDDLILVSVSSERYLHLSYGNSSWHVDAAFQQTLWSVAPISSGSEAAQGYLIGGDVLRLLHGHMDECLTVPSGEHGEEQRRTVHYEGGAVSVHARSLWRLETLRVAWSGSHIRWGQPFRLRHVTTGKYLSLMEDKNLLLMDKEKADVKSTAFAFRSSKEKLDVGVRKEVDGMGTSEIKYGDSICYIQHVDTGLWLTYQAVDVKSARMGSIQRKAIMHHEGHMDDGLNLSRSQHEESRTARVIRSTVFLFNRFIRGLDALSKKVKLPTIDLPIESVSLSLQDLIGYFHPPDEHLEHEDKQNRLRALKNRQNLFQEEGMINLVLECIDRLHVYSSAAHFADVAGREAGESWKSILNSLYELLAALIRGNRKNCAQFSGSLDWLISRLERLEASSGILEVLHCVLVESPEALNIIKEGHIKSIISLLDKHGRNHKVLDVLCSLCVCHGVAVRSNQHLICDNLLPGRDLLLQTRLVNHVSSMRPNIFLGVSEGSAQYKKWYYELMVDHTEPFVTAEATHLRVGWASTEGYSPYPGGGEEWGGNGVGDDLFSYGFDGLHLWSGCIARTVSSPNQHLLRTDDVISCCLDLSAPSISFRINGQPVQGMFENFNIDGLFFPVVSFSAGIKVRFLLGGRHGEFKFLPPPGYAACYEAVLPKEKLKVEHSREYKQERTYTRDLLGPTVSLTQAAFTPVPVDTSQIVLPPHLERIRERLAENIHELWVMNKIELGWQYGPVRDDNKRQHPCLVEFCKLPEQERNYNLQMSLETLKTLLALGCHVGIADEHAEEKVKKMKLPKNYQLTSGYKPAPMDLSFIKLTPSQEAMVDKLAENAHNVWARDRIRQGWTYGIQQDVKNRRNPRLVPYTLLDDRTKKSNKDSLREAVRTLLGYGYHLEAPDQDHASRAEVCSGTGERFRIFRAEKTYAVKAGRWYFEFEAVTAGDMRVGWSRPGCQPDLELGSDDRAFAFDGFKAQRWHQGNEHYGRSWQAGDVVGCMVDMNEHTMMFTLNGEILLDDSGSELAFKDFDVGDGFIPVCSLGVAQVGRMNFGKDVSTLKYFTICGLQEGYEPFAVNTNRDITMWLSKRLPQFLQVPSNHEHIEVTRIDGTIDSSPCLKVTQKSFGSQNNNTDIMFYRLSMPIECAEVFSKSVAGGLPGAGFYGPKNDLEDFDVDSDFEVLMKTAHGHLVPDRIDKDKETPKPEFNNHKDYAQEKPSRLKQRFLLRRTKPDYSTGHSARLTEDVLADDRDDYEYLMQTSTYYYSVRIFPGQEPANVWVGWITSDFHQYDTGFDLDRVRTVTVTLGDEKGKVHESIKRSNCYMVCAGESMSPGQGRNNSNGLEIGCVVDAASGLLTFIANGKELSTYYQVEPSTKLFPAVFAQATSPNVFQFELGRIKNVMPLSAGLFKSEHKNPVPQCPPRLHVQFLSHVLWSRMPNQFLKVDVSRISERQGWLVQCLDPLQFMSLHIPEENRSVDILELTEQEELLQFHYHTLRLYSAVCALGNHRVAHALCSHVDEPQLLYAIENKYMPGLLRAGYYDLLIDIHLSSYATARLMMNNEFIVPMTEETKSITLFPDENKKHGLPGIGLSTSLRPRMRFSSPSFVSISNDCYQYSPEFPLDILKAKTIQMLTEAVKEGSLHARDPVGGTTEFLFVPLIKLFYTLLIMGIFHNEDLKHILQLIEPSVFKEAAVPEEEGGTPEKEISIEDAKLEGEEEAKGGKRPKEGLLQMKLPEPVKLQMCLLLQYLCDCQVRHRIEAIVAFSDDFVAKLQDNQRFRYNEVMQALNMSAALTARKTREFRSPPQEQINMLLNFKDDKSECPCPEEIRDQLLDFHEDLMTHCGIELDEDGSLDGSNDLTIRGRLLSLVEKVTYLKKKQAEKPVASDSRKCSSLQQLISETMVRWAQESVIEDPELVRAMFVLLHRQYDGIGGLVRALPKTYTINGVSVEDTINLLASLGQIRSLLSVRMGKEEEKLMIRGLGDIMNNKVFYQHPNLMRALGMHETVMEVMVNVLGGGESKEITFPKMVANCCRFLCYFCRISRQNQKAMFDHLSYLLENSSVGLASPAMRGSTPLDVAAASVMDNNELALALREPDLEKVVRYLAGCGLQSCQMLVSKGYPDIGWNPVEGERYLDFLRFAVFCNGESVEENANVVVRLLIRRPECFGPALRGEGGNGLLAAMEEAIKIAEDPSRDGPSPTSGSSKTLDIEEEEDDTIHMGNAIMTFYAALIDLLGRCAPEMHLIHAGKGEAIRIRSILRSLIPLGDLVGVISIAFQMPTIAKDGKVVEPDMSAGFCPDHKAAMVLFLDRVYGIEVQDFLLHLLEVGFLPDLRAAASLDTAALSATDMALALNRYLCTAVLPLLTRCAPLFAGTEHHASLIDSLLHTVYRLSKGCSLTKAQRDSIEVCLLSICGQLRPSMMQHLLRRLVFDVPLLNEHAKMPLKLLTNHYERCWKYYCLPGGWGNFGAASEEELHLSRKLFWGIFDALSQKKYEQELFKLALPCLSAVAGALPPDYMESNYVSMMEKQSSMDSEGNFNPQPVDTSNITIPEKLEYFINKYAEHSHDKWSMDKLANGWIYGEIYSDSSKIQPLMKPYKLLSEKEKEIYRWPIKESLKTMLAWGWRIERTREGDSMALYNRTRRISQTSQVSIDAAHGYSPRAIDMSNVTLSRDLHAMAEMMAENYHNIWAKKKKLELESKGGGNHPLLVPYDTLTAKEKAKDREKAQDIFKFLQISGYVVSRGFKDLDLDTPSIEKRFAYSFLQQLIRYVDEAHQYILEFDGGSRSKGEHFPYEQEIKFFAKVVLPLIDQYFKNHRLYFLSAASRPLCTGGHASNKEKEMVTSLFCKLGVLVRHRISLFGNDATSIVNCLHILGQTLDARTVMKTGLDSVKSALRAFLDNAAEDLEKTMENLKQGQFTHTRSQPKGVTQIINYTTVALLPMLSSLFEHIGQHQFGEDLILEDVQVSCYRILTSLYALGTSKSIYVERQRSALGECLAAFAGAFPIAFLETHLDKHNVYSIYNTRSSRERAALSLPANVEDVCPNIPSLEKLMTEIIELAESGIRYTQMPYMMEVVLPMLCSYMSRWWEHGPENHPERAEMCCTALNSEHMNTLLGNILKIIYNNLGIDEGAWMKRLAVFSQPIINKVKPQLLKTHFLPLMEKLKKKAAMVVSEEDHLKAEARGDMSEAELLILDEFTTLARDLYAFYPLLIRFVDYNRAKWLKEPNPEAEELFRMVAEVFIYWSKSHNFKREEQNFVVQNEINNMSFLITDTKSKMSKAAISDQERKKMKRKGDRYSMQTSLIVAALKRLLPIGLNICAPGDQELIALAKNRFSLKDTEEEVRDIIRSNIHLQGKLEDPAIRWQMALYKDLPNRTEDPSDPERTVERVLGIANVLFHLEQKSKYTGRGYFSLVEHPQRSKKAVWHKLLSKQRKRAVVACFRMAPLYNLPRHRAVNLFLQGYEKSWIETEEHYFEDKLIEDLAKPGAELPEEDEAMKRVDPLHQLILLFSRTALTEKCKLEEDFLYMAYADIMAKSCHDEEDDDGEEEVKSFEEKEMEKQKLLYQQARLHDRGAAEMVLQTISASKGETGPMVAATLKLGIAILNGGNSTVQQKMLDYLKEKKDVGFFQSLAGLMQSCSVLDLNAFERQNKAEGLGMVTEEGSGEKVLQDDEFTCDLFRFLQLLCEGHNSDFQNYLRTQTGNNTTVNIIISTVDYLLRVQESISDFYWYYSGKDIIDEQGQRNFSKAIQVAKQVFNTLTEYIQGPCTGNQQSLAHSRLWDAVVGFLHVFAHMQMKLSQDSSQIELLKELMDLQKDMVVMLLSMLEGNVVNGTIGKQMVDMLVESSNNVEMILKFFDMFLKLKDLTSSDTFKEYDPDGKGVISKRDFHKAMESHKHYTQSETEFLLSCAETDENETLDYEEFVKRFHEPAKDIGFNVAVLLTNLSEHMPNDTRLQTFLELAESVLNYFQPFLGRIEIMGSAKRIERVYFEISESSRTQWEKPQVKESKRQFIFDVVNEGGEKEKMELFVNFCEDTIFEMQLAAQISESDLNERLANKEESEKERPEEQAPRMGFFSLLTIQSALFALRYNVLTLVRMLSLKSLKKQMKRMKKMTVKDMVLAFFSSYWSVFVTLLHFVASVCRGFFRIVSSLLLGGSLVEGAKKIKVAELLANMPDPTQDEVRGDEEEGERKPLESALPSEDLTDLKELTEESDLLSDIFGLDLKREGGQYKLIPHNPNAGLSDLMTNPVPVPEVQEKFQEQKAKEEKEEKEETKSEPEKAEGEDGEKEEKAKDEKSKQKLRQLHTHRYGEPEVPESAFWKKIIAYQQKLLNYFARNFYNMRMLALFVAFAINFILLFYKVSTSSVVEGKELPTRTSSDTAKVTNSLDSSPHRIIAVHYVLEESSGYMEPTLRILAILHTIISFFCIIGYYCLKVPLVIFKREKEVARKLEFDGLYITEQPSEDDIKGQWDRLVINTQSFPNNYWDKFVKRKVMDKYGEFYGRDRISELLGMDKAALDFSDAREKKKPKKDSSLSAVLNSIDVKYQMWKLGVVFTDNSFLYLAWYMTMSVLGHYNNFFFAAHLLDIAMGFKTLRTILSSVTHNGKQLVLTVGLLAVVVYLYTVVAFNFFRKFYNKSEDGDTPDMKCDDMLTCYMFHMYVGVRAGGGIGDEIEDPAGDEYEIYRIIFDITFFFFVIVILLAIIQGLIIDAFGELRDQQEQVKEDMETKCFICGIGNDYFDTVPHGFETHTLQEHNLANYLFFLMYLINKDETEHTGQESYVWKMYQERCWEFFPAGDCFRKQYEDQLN
Method in brief: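 Mouse ventricular myocytes (C57BL/6J, 12–18 weeks, both sexes) attached 10 min on laminin at room temperature, saponin-permeabilized (40 μg/mL, 40 s), then bathed 15 min in pH 7.2 internal solution (5 mM MgATP, 0.5 mM EGTA, 0.12 mM CaCl2, Fluo-4) with 0.1% DMSO or test compound. Confocal x-t sparks in brick-shaped cells; caffeine used as reference activator. Hierarchical mixed-effects statistics; 4-parameter concentration-response fit.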

Caco-2 cell monolayer = assay: Caco-2 bidirectional permeability assay; format: in vitro ADME, human; settings: recovery
Method in brief: (§2)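 Caco-2 monolayers (passages 55–65) grown 21 days on 0.4 μm Transwell inserts and used only above 1000 Ω·cm2 TEER. Compound at 10 μM in HBSS (<1% DMSO) was dosed apically or basally. Samples at 0 and 2 h were analyzed by LC-MS for Papp, efflux ratio and recovery. Integrity was checked afterwards by lucifer yellow flux (≤0.5%).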

[6] = Caco-2 bidirectional permeability assay; format: in vitro ADME, human; settings: human, Caco-2, pH 7.4
Method in brief: as §2

RyR2 [7] = target: T2, RyR2; assay: RyR2 single-channel recording in artificial lipid bilayers; format: biochemical, porcine
Method in brief: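 Porcine cardiac SR vesicles were fused into PE:PS:PC (5:3:2) bilayers with symmetric 250 mM Cs+ and TES pH 7.4. The cis side held 0.1 μM free Ca (CaCl2/BAPTA) plus 2 mM ATP, at 23 ± 2 °C and +40 mV. Compound (0.01–10 or 1–100 μM) was added cis with DMSO <0.1%. Po came from 30–60 s at a 50% threshold, relative to vehicle on the same channel. Dwell times were fitted with 2 exponentials; 4-parameter fit.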

RyR2 [8] = settings: cited from earlier work

CCCCC[C@@H]1OC(=O)[C@@H](C)N(C)C(=O)[C@H](CCCCC)OC(=O)[C@@H](C)N(C)C(=O)[C@H](CC(=O)O)OC(=O)[C@@H](C)N(C)C(=O)[C@H](CCCCC)OC(=O)[C@@H](C)N(C)C1=O [activert, 2-((2S,5R,8S,11R,14S,17R,20S,23R)-4,5,10,11,16,17,22,23-Octamethyl-3,6,9,12,15,18,21,24-octaoxo-8,14,20-tripentyl-1,7,13,19-tetraoxa-4,10,16,22-tetraazacyclotetracosan-2-yl)acetic acid]
EC50 (RyR1 [1]): ~10.5 µM | Emax (RyR1 [1]; read-out: Emax, increase of RyR1 single-channel Po): ~14.4% | EC50 (RyR1 [2]): ~9 µM | Emax (RyR1 [2]; read-out: Emax, increase of [3H]-ryanodine binding to RyR1 normalized to vehicle): ~17% | % Diffusion ([3]; PAMPA): 7% | %R ([3]; PAMPA recovery): 92% | Papp at 500 µM ([3]; PAMPA, pH 7.4, Permeability (experimental permeability rate)): < 2 ×10⁻⁶ cm/s | EC50 (RyR2 [4]): ~46 µM | Emax (RyR2 [4]; read-out: Emax, increase of [3H]-ryanodine binding to RyR2 normalized to vehicle): ~29% | Average duration of the Ca spark (RyR2 [5]; 25 μM): modestly increased | Overall RyR2-mediated SR Ca leak (RyR2 [5]; 25 μM): elevated | Reduction of SR Ca load (amplitude of caffeine-induced Ca transient) (RyR2 [5]; 25 μM): ~10% | Size (amplitude or width) of the average Ca spark (RyR2 [5]; 25 μM): without changes | Ca spark frequency versus vehicle (RyR2 [5]; 25 μM, 15 min, permeabilized cardiomyocytes): increase | Distribution of Ca spark duration compared with DMSO control (RyR2 [5]; 100 μM activert): prolonged | Concentration dependence of Ca spark frequency (RyR2 [5]): dose-dependent increase | %R (A-B) (Caco-2 cell monolayer; apical-to-basal): 101% | %R (B-A) (Caco-2 cell monolayer; basal-to-apical): 80% | Papp A→B at 2 h, 10 µM [6]: 0.4 ×10⁻⁶ cm/s | Papp B→A at 2 h, 10 µM [6]: 1.1 ×10⁻⁶ cm/s | Papp at 2 h, 10 µM [6]: < 1 ×10⁻⁶ cm/s | efflux ratio at 2 h, 10 µM [6]: 2.73 | IC50 (RyR2 [7]): ~32.2 µM | EC50 (RyR2 [7]; EC50, activation of RyR2 single-channel Po, pCa 7, 2 mM ATP, +40 mV, 95% CI 1.4–63.1 μM): ~30 µM and ~32.2 µM | Mean closed duration (RyR2 [7]; activert ≥50 μM versus vehicle): decreased | Mean open duration (RyR2 [7]; activert ≥50 μM versus vehicle): without altering | Potency on RyR2 compared with ent-verticilide (fold less potent) (RyR2 [7]; compared with ent-verticilide): ~100 fold | Emax (RyR2 [7]; read-out: Emax, partial activation of RyR2 single-channel Po): ~34%

Cn1c(=O)c2c(ncn2C)n(C)c1=O [caffeine, reference compound]
Ca spark duration with caffeine (RyR2 [5]; 1 mM caffeine): many long-lasting sparks | Concentration dependence of Ca spark frequency (RyR2 [5]): dose-dependent response

O=C1CN(/N=C/c2ccc(-c3ccc([N+](=O)[O-])cc3)o2)C(O)=N1 [dantrolene]
Maximal inhibition of RyR2 (RyR2 [8]): ~50%
